# Lmaj promast = Leishmania major promastigote growth inhibition, primary screen; 200,000 compounds, 9% hits; Leishmania major promastigotes, resazurin fluorescence viability; inhibition, % at 10 µM; in the data active means inhibition above about 50%;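 further: promastigotes grown with compound for 44 hours at 28 °C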
# DTT redox prof = compounds producing H2O2 with reducing agent – biochemical, NIH compound library profiling, artefact control for MLSCN library redox annotation, primary screen | DTT-dependent redox cycling H2O2, phenol red/HRP absorbance; 100% = 100 µM peroxide control, 0% = buffer | 200,000 compounds, 0.03% hits | activation, % at 10 µM;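 active means activation of at least 50% relative to the plate's high and low controls in the primary single-dose screen; inactive means activation below 50%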;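 further: compound incubated with DTT at 0.8 mM final as the reducing agent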
# Hep lipid drop = inhibitors of hepatocyte lipid droplet formation, primary screen, imaging, high-throughput imaging, BODIPY stain; AML12 mouse hepatocytes, oleate lipid droplets; AID 1656, 2009; inhibition, % at 6.5 µM; 240,000 compounds, 0.4% hits;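 active means lipid droplet intensity inhibited by at least 50%, with more than 500 cells counted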
#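 Test system: AML12 mouse liver cells; schedule: overnight exposure; technique: high-content imaging of BODIPY-stained droplets and DAPI nuclei; read-out: % inhibition of corrected integrated BODIPY droplet signal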
# MPTP inh = mitochondrial permeability transition pore inhibitors, primary screen, biochemical, isolated mouse mitochondria, absorbance; inhibition, % at 10 µM; AID 602449, 2012; Ca2+ swelling absorbance, 30 min; 360,000 compounds, 1.4% hits;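 active means inhibition of 50% or more, scaled per plate between neutral and stimulator controls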;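 further: 0% = DMSO wells given calcium and 100% = 1 mM EGTA wells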
# T cruzi repl = inhibitors of intracellular T. cruzi growth, primary screen, luminescence, NIH3T3 host cells. T. cruzi beta-gal in NIH3T3, 90 h. 300,000 compounds, 1.4% hits. inhibition, % (test concentration not listed);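 active means mean inhibition across valid replicates above about 55%, limit read from the data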;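 further: signal also drops with host cell toxicity which is not excluded here; 0% = plate median of DMSO wells and 100% = zero luminescence signal; higher percent means less beta-gal luminescence so fewer parasites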
#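 Incubation – ≥90 h infection period, 3 h prior cell attachment · System – NIH/3T3 fibroblasts plus reporter T. cruzi · Doses – compound pinned at 50 nL/well, DMSO · Read-out basis – percent inhibition of parasite-derived β-gal signal · Signal – luminescent β-galactosidase signal after 60 min lysis · Also added – 5000 T. cruzi trypomastigotes/well · Medium – Low-serum DMEM with 2% FBS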
# MPTP counter = fluorescence retest of MPTP screen hits in isolated mitochondria, single concentration | membrane potential, Rhodamine 123 fluorescence | inhibition, % at 10 µM | AID 624504, 2012 | 5,000 compounds, 78% hits | shares compounds with MPTP inh; in the data active means inhibition above about 22%;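 further: 0% = DMSO vehicle and 100% = positive control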
# MPTP abs DR = mitochondrial permeability transition pore inhibitors, dose response, biochemical, absorbance, uHTS hits; AID 651561, 2012; IC50, µM; isolated mitochondria swelling; shares compounds with MPTP inh; 780 compounds, 58% hits; in the data active means IC50 below about 20 µM
# MPTP cs DR = fluorescent counter-screen in isolated mitochondria, dose response, counter-screen for MPTP inhibitor project, biochemical, fluorescence, uHTS hits | shares compounds with MPTP inh | isolated mitochondria counterscreen, fluorescence read-out | IC50, µM | 780 compounds, 49% hits | AID 651564, 2012; in the data active means IC50 below about 80 µM
# * marks the source's active call; other numbers are inactive results; i = inactive; ? = inconclusive; · = not tested or not shown. This excerpt belongs to a sample that is enriched for hits.
SMILES,Lmaj promast,DTT redox prof,Hep lipid drop,MPTP inh,T cruzi repl,MPTP counter,others
CC1=NN(c2ccc(C)cc2)C(=O)/C1=C/c1ccc(-c2cc([N+](=O)[O-])ccc2O)o1,·,·,·,102*,4,46*,
COc1ccc(NC(=O)C2C3C=CC4(O3)C2C(=O)N(CCN2CCCCC2)C4C(=O)NC2CCCC(C)C2C)cc1 (stereo not drawn),·,·,-5,1,-3,·,
CC(C)(C)NC(=O)COC(=O)c1ccc(Cl)c(S(N)(=O)=O)c1,7,0,-13,-1,·,·,
O=C(NNC(=O)c1cc(-c2cccnc2)nc2ccccc12)Nc1ccc(Cl)cc1,15,0,-24,86*,-1,86*,
O=c1c2ccccc2nc2n1-c1ccccc1CCC2,-3,-4,-2,1,-3,·,
Cc1ccc(C)c(NC(=S)NC2CC3CCC(C2)N3Cc2ccco2)c1 (stereo not drawn),42,-3,·,-1,-18,·,
Cc1ccc(NC(=O)NCc2ccncc2)cc1Cl,3,0,-16,63*,-23,79*,
CCN(CC)C(=O)c1ccc(S(=O)(=O)c2ccccc2)cc1,·,·,-2,0,-6,·,
C=CCC(C(=O)Oc1c(C(C)(C)C)cc(C)cc1C(C)(C)C)c1ccccc1 (stereo not drawn),·,·,·,55*,·,-9,MPTP abs DR=6.9*;MPTP cs DR=>80
N#Cc1cccc(NC(=O)COc2ccc(-n3ccnc3)cc2)c1,22,0,·,62*,-10,20,MPTP abs DR=i;MPTP cs DR=19*
N#CC(C#N)=NNc1ccc(S(=O)(=O)N2CCCCC2)cc1,-5,0,22,89*,-17,91*,
O=C(Nc1ccccc1F)N1CCCC1c1cccnc1 (stereo not drawn),·,·,1,3,19,·,
COc1cc(CN2CCNC(=O)C2CC(=O)N2CCc3ccccc3C2)cc(OC)c1 (stereo not drawn),7,0,-2,1,-4,·,
CN1C(=O)C2(c3ccccc31)c1c(oc3ccccc3c1=O)C(=O)N2CCCO (stereo not drawn),·,·,8,1,5,·,
CC(C)(C)n1nnnc1C(c1cccc(C#N)c1)N1CCCCCC1 (stereo not drawn),14,1,·,0,-2,·,
O=C(NC(Nc1nc2ccc([N+](=O)[O-])cc2s1)(C(F)(F)F)C(F)(F)F)c1cccnc1,21,0,-21,87*,56*,97*,
Cc1cccc(C)c1NC(=O)Cn1nc(-c2ccc(Cl)s2)ccc1=O,·,·,-7,0,-7,·,
Cc1cc(C)c2sc(N(CCCN(C)C)C(=O)c3ccc(S(=O)(=O)N4CCc5ccccc5C4)cc3)nc2c1,·,·,·,72*,47,-12,
CC(=O)c1cccc(OCc2cc(C(=O)NCc3nc(C)c(C)s3)no2)c1,·,·,-2,2,1,·,
CN(c1cccc(NC(=O)CN(c2ccc(F)cc2)S(C)(=O)=O)c1)S(C)(=O)=O,4,0,7,0,-8,·,
NS(=O)(=O)c1ccc(CCNC(=O)/C=C/c2ccc([N+](=O)[O-])cc2)cc1,9,-1,-18,0,7,·,
COc1cc2c3nc4n(c(=O)c3n(CC(=O)NCC3CCCO3)c2cc1OC)CCS4 (stereo not drawn),·,·,13,1,-24,·,
COc1cccc(OCCn2cc(C(C)=O)c3ccccc32)c1,·,·,-7,61*,13,56*,
O=C(CSc1nc(-c2cccs2)cc(C(F)(F)F)n1)Nc1cc(OCC(F)(F)F)cc([N+](=O)[O-])c1,10,0,17,100*,7,79*,
Cc1cc(O)c2c(c1)C(=O)c1cc(O)cc(O)c1C2=O,·,·,·,50*,5,80*,
SMILES,Lmaj promast,DTT redox prof,Hep lipid drop,MPTP inh,T cruzi repl,MPTP counter,others
Cc1ccc(C(=O)CCS(=O)(=O)c2ccc(Br)cc2)cc1,·,·,1,0,15,·,
C=CCc1ccccc1OCCSc1nc2ccc([N+](=O)[O-])cc2s1,-2,2,0,84*,-19,41*,
CN(C)C=NC(=O)c1cc(C(=O)c2ccc(Cl)cc2Cl)c[nH]1,-3,0,-11,-3,-14,·,
S=C(Nc1ccc(Cl)cc1)c1nc2ccccc2s1,-7,-3,·,1,15,·,
CN(C)Cc1cc(C(C)(C)c2ccccc2)ccc1O,·,·,·,1,·,·,
CC(C)c1ccc(NC(=O)c2ccc(NC3=NC4CS(=O)(=O)CC4S3)cc2)cc1 (stereo not drawn),·,·,-18,-2,-4,·,
O=C(Nc1cccc(Cl)c1)ON=C1c2ccccc2-c2ccccc21,-3,-4,·,86*,0,87*,
COc1ccc(NC(=O)Nc2cccs2)cc1Cl,10,0,11,74*,-2,80*,
Cc1nc(C)c(C(=O)NNS(=O)(=O)c2ccc3ccccc3c2)s1,-4,0,2,89*,-22,62*,
O=S(=O)(Nc1ncccn1)c1ccc(NC(=S)Nc2ccc(Cl)cc2)cc1,·,·,6,98*,2,96*,
Cc1ccc(NC(=O)C2CCN(S(=O)(=O)c3cc([N+](=O)[O-])ccc3Cl)CC2)nc1,·,·,·,81*,·,80*,
O=S(=O)(c1cccc(NC(=S)N2CCN(c3ccc(F)cc3)CC2)c1)C(F)F,2,0,-6,67*,-23,61*,
CCN(CC)c1ccc(/C=C2\C(=O)c3ccc(C(=O)O)cc3C2=O)cc1,-4,0,-5,70*,·,-33,
COc1ccc(Cn2cc3c(-c4ccc(F)cc4)nnc-3c3cc(OC)c(OC)cc32)cc1,17,-2,5,4,·,·,
O=C(N/N=C/c1ccc(N2CCOCC2)cc1)c1ccncc1,·,·,·,-2,·,·,
CN1C(CC(=O)Nc2ccc(Cl)cc2Cl)c2ccccc2CC1(C)C (stereo not drawn),·,·,4,3,28,·,
CCC(=O)Nc1cccc(C(=O)/C=C/c2cccs2)c1,41,0,3,2,2,·,
COc1ccc(C(=O)COC(=O)c2ccccc2NS(=O)(=O)c2ccc(O)c([N+](=O)[O-])c2)cc1,·,·,2,71*,-10,51*,
Cc1nn(CC(=O)Nc2ccc(N3CCOCC3)cc2)c(C)c1[N+](=O)[O-],·,·,·,-1,·,·,
Cc1ccccc1-n1nc(C(=O)c2cccs2)cc(-c2nc3ccccc3[nH]2)c1=N,98*,3,-2,91*,?,98*,
